Assay results of several laboratories.
Protocols differ between the studies behind these lines.
CDK7: Cyclin-dependent kinase 7 (CDK7, Homo sapiens, UniProt P50613)
CDK7 with cyclin H: Cyclin-dependent kinase 7, with cyclin H (CDK7, Homo sapiens, UniProt P50613)

CCS(=O)(=O)c1cc2cc(C[C@@](O)(CC(C)(C)c3ccc(F)cc3C(N)=O)C(F)(F)F)[nH]c2cn1  remaining binding (CDK7; cell-free assay; competition with immobilised ligand; 1 µM): 99%
O=C1C[C@@H](c2ccc(O)cc2)Oc2cc(O)cc(O)c21  inhibition (CDK7 with cyclin H; enzyme activity; inhibitor; ADP detection; 10 µM): 3.7%
Oc1ccc(-c2nc(-c3ccncc3)c(-c3ccc(F)cc3)[nH]2)cc1  remaining signal (CDK7 with cyclin H; cell-free assay; 0.5 µM): 99.4%
O=c1cc(-c2ccccc2)oc2ccccc12  inhibition (CDK7 with cyclin H; enzyme activity; inhibitor; ADP detection; 10 µM): 41.7%
Cc1sc(C(=O)NC2COC2)cc1-n1cc(NC(=O)Nc2c(F)cccc2Cl)cn1  remaining activity (CDK7 with cyclin H; enzyme activity; inhibitor; 10 µM): 103%
CCN(CC)c1ccc(C2=NNC(=O)CC2C)cc1[N+](=O)[O-] (stereo not drawn)  remaining activity (CDK7; enzyme activity; inhibitor; 10 µM): 96%
COc1cc2ncnc(Nc3ccc(F)c(Cl)c3)c2cc1OCCCN1CCOCC1  remaining signal (CDK7 with cyclin H; cell-free assay; 0.5 µM): 105%
CCCOc1ccc(OC)c(F)c1C(=O)c1ccc(C(=O)N[C@@H]2CNC[C@H]2NC(=O)c2ccc3[nH]ncc3c2)cc1  remaining activity (CDK7; enzyme activity; inhibitor; 10 µM): 13%
Cc1cc(NC(=O)c2cccc(S(F)(F)(F)(F)F)c2)cc(-n2ccn3nc(-c4cccnc4)cc23)c1  remaining binding (CDK7; cell-free assay; competition with immobilised ligand; 1 µM): 100%
O=C1C[C@@H](c2ccc(O)c(O[C@@H]3O[C@H](CO)[C@@H](O)[C@H](O)[C@H]3O)c2)Oc2cc(O[C@@H]3O[C@H](CO)[C@@H](O)[C@H](O)[C@H]3O)ccc21  inhibition (CDK7 with cyclin H; enzyme activity; inhibitor; ADP detection; 10 µM): 36.6%
O=C(NCc1ncc(C(F)(F)F)cc1Cl)c1ccc2c(c1)C1(CCS(=O)(=O)CC1)[C@@H](C1CC1)N2S(=O)(=O)c1ccc(F)cc1  remaining binding (CDK7; cell-free assay; competition with immobilised ligand; 1 µM): 56%
CC(C)c1ccc(NC(=O)c2cccs2)c(-c2nc3ccccc3[nH]c2=O)c1  activity vs control (CDK7; enzyme activity; inhibitor; 1 µM): 85%
C[C@@H]1CN(c2cc(-c3n[nH]c4ccc(OC5(C)CC5)cc34)ncn2)C[C@H](C)O1  remaining binding (CDK7; cell-free assay; competition with immobilised ligand; 0.1 µM): 56%
CNC(=O)c1cc(Oc2ccc(NC(=O)Nc3ccc(Cl)c(C(F)(F)F)c3)cc2)ccn1  inhibition (CDK7 with cyclin H; enzyme activity; inhibitor; 0.3 µM): -3%
COc1cc2oc(-c3ccccc3)cc(=O)c2c(OC)c1OC  inhibition (CDK7 with cyclin H; enzyme activity; inhibitor; ADP detection; 10 µM): 22.4%
CC(C)(C)c1nc(-c2cccc(NS(=O)(=O)c3c(F)cccc3F)c2F)c(-c2ccnc(N)n2)s1  remaining activity (CDK7 with cyclin H; enzyme activity; inhibitor; radiometric; 1 µM): 109%
Cc1ccc(NC(=O)c2ccc(C)c(C(F)(F)F)c2)cc1C#Cc1nn(C2CCC(O)CC2)c2ncnc(N)c12 (stereo not drawn)  remaining signal (CDK7; cell-free assay; 10 µM): 103%
O=c1cc(-c2ccccc2)oc2cc(O)cc(O)c12  inhibition (CDK7 with cyclin H; enzyme activity; inhibitor; ADP detection; 10 µM): 58.8%
CCCCNc1ncc2c(-c3ccc(F)cc3)nn(C[C@H]3CC[C@H](N)CC3)c2n1  inhibition (CDK7; target engagement in cells; inhibitor; chemoproteomics; 20 mM): 31.5%
C=C(C)[C@@H]1CC[C@]2(C(=O)O)CC[C@]3(C)[C@H](CC[C@@H]4[C@@]5(C)CC[C@H](O)C(C)(C)[C@@H]5CC[C@]43C)[C@@H]12  inhibition (CDK7 with cyclin H; enzyme activity; inhibitor; ADP detection; 10 µM): 35.2%
CO[C@@H](C)c1c(Nc2ccc([C@H](N(C)C(=O)C3CCS(=O)(=O)CC3)C(F)(F)F)cc2)cnc2cc(Cl)nn12  remaining binding (CDK7; cell-free assay; competition with immobilised ligand; 1 µM): 100%
C=C1CC[C@@H]2[C@](C)(CO)[C@H](O)CC[C@@]2(C)[C@@H]1CCC1=CCOC1=O  inhibition (CDK7 with cyclin H; enzyme activity; inhibitor; ADP detection; 10 µM): 22.8%
CNC(=O)c1ccc(Nc2ncc(C(F)(F)F)c(NCc3nccnc3N(C)S(C)(=O)=O)n2)cc1  remaining binding (CDK7; cell-free assay; competition with immobilised ligand; 0.1 µM): 59%
Nc1ncnc2occ(-c3ccc(NC(=O)Nc4cc(C(F)(F)F)ccc4F)cc3)c12  remaining signal (CDK7; cell-free assay; inhibitor; 20 µM): 0.9%
CC(=O)Nc1c(C(C)=O)c(=O)n(C)c2nc(-c3ccc(Cl)cc3Cl)c(-c3ccc(Cl)cc3)cc12  remaining binding (CDK7; cell-free assay; competition with immobilised ligand; 1 µM): 100%
O=C(Nc1cnn(-c2csc(C(=O)NC3COC3)c2)c1)Nc1c(F)cccc1Cl  remaining activity (CDK7 with cyclin H; enzyme activity; inhibitor; 5 µM): 95.8%
O=C1Nc2ccc(Cl)cc2C1=Cc1cc(Cl)c(O)c(Cl)c1  remaining signal (CDK7 with cyclin H; cell-free assay; 0.5 µM): 96.7%
CCCCCC[C@@H](C)/C=C(C)/C=C/C(=O)N[C@H]1CC2(O[C@H]1O)[C@@H]1O[C@@H]1C(=O)[C@@H]1O[C@@H]12 (stereo partly drawn)  inhibition (CDK7 with cyclin H; enzyme activity; inhibitor; ADP detection; 10 µM): -18.5%
C[C@H](c1ccnc(Nc2nc3ccc(-c4cc(N(C)C)ncn4)cc3[nH]2)c1)N1CCN(C(=O)CC(F)(F)F)CC1  remaining binding (CDK7; cell-free assay; competition with immobilised ligand; 0.1 µM): 93%
Cc1ccc(C(=O)Nc2ccc(CN3CCN(C)CC3)c(C(F)(F)F)c2)cc1C#Cc1cnc2cccnn12  remaining activity (CDK7; enzyme activity; inhibitor; 23.5 nM): 47%
